From ChEMBL document CHEMBL1156295, “In vitro and in vivo photocytotoxicity of boron dipyrromethene derivatives for photodynamic therapy” (J Med Chem, 2010)
The source made the active and inactive calls. The rule behind the calls is not given here.

Legend:
HSC-2 [1] = test: Cell cycle arrest in human HSC2 cells irradiated with 4.1 J/cm^2 broad spectrum light assessed as accumulation at sub-G1 phase at 0.25 uM after 12 hrs by flow cytometry relative to control; format: functional
Outline: (§1)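 HSC-2 cells given compound for 2 h, then irradiated with broad-spectrum light (or kept dark). Floating plus trypsinized adherent cells collected at set times after irradiation. Fixed in 70% ice-cold ethanol overnight at 4 °C, then stained 30 min with 20 μg/mL RNase A and 1 μM SYTOX Green. 1 × 10^4 cells read by flow cytometry (488 nm laser, FL1 530/30).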

HSC-2 [2] = test: Induction of apoptosis in human HSC2 cells irradiated with 4.1 J/cm^2 broad spectrum light assessed as apoptotic cells at 0.5 uM after 4 hrs of irradiation by annexin V-FITC staining; format: functional
Outline: (§2)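 HSC-2 cells at 50% confluency in dishes, treated 2 h, then irradiated (4.1 J/cm2 broad spectrum) or kept dark. At intervals, floating and trypsinized cells pooled, washed in cold PBS, resuspended at 1 × 10^6 cells/mL in binding buffer. Stained 15 min in the dark at room temperature with annexin V-FITC and propidium iodide. 1 × 10^4 cells read by flow cytometry (FL1, FL3).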

[3] = Cellular uptake in human HSC2 cells assessed as intracellular localization in to mitochondria labeled with rhodamine 123 dye at 100 nM by spinning disk confocal microscopy; format: ADME; conditions: hsc-2, 0.1 µM
Outline: (§3)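 HSC-2 cells grown on glass coverslips, co-incubated at room temperature for 15–30 min with compound plus probe: ER-Tracker 100 nM, LysoTracker 500 nM or Rh123 100 nM. Rinsed in PBS. XY sections at 0.2 μm imaged; excitation 330–385 nm for ER/Lyso probes, 460–490 nm for Rh123, 520–550 nm for photosensitizer.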

HSC-2 [4] = test: Cell cycle arrest in human HSC2 cells irradiated with 4.1 J/cm^2 broad spectrum light assessed as accumulation at G2/M phase at 0.25 uM after 4 hrs by flow cytometry relative to control; format: functional; outline: as §1
HSC-2 [5] = test: Cell cycle arrest in human HSC2 cells irradiated with 4.1 J/cm^2 broad spectrum light assessed as accumulation at sub-G1 phase at 0.25 uM after 8 hrs by flow cytometry relative to control; format: functional; outline: as §1
HSC-2 [6] = test: Induction of apoptosis in human HSC2 cells irradiated with 4.1 J/cm^2 broad spectrum light assessed as viable cells at 0.5 uM after 24 hrs of irradiation by annexin V-FITC staining; format: functional; conditions: HSC-2, light or radiation study, read-out: Activity; outline: as §2
Gallus gallus = species: Gallus gallus; test: Antiangiogenic activity against chicken chorioallantoic membrane irradiated with 20 to 40 J/cm^2 assessed as induction of vascular occlusion at 3.5 to 7 nmol/embryo; format: functional, tissue-based
Outline: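 Fertilized chicken eggs incubated at 37 °C, 65% humidity. On EDD-9, single iv bolus into the main CAM vessel in cremophor EL 5%, EtOH 5% in saline. One minute later, a 0.02 cm2 site with 5–100 μm vessels irradiated at 510–560 nm, 40 mW/cm2 (or left dark). After 24 h, FITC-dextran/Indian ink angiography and damage scoring per Lange et al.; at least 10 embryos, mean ± SEM.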

HSC-2 [7] = test: Cell cycle arrest in human HSC2 cells irradiated with 4.1 J/cm^2 broad spectrum light assessed as accumulation at G1 phase at 0.25 uM after 12 hrs by flow cytometry relative to control; format: functional; outline: as §1
HSC-2 [8] = test: Cell cycle arrest in human HSC2 cells irradiated with 4.1 J/cm^2 broad spectrum light assessed as accumulation at sub-G1 phase at 0.25 uM after 4 hrs by flow cytometry relative to control; format: functional; outline: as §1
HSC-2 [9] = test: Cytotoxicity against human HSC2 cells after 24 hrs by MTT assay; format: functional, cell-based; conditions: HSC-2, 24 h
Outline: (§4)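 HL60 at 15000 cells/well; HSC-2 and HK1 at 3000 cells/well, adhered overnight; phenol-red-free medium with 10% FBS. Compound tested at 0.001–100.0 μM from DMSO stock; controls 0.01% DMSO. After 2 h, irradiated with broad-spectrum light at 6.8 mW/cm2, or dark. After 24 h, MTT 4 h at 37 °C, formazan in DMSO, A570. Three determinations, mean ± SD.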

HSC-2 [10] = test: Induction of apoptosis in human HSC2 cells in dark assessed as viable cells at 0.5 uM after 4 hrs of irradiation by annexin V-FITC staining; format: functional; conditions: HSC-2, light or radiation study, read-out: Activity; outline: as §2
HSC-2 [11] = test: Induction of apoptosis in human HSC2 cells in dark assessed as apoptotic cells at 0.5 uM after 24 hrs by annexin V-FITC staining; format: functional; outline: as §2
[12] = Cytotoxicity against human HK1 cells after 24 hrs by MTT assay; format: functional, cell-based; conditions: HK-1, 24 h; outline: as §4
HSC-2 [13] = test: Cell cycle arrest in human HSC2 cells irradiated with 4.1 J/cm^2 broad spectrum light assessed as accumulation at G2/M phase at 0.25 uM after 12 hrs by flow cytometry relative to control; format: functional; outline: as §1
HL-60 = test: Cytotoxicity against human HL60 cells after 24 hrs by MTT assay; format: functional, cell-based; conditions: HL-60, 24 h; outline: as §4
HSC-2 [14] = test: Cell cycle arrest in human HSC2 cells irradiated with 4.1 J/cm^2 broad spectrum light assessed as accumulation at G2/M phase at 0.25 uM after 6 hrs by flow cytometry relative to control; format: functional; outline: as §1
HSC-2 [15] = test: Phototoxicity against human HSC2 cells irradiated with 4.1 J/cm^2 broad spectrum light treated 2 hrs before irradiation measured after 24 hrs by MTT assay; format: functional, cell-based; conditions: HSC-2, light or radiation study; outline: as §4
HSC-2 [16] = test: Cell cycle arrest in human HSC2 cells irradiated with 4.1 J/cm^2 broad spectrum light assessed as accumulation at G2/M phase at 0.25 uM after 2 hrs by flow cytometry relative to control; format: functional; outline: as §1
[17] = Phototoxicity against human HK1 cells irradiated with 4.1 J/cm^2 broad spectrum light treated 2 hrs before irradiation measured after 24 hrs by MTT assay; format: functional, cell-based; conditions: HK-1, light or radiation study; outline: as §4
HSC-2 [18] = test: Cell cycle arrest in human HSC2 cells in dark assessed as accumulation at G1 phase at 0.25 uM after 12 hrs by flow cytometry relative to control; format: functional; outline: as §1
HSC-2 [19] = test: Induction of apoptosis in human HSC2 cells irradiated with 4.1 J/cm^2 broad spectrum light assessed as viable cells at 0.5 uM after 16 hrs of irradiation by annexin V-FITC staining; format: functional; conditions: HSC-2, light or radiation study, read-out: Activity; outline: as §2
HSC-2 [20] = test: Cell cycle arrest in human HSC2 cells irradiated with 4.1 J/cm^2 broad spectrum light assessed as accumulation at G2/M phase at 0.25 uM after 8 hrs by flow cytometry relative to control; format: functional; outline: as §1
HSC-2 [21] = test: Cell cycle arrest in human HSC2 cells irradiated with 4.1 J/cm^2 broad spectrum light assessed as accumulation at sub-G1 phase at 0.25 uM after 2 hrs by flow cytometry relative to control; format: functional; outline: as §1
HSC-2 [22] = test: Induction of apoptosis in human HSC2 cells irradiated with 4.1 J/cm^2 broad spectrum light assessed as viable cells at 0.5 uM after 4 hrs of irradiation by annexin V-FITC staining; format: functional; conditions: HSC-2, light or radiation study, read-out: Activity; outline: as §2
[23] = Cellular uptake in human HSC2 cells assessed as intracellular localization in to nuclear membrane at 100 nM by spinning disk confocal microscopy; format: ADME, cell-based; conditions: hsc-2, 0.1 µM; outline: as §3
HSC-2 [24] = test: Cell cycle arrest in human HSC2 cells in dark assessed as accumulation at sub-G1 phase at 0.25 uM after 12 hrs by flow cytometry relative to control; format: functional; outline: as §1

SMILES: CC1=C(I)C(C)=[N+]2C1=C(CCC(=O)O)c1c(C)c(I)c(C)n1[B-]2(F)F
- Activity (HSC-2 [1]): 10.6%
- Activity (HSC-2 [2]): 8.7%
- Drug uptake [3]: Active
- Activity (HSC-2 [4]): 48.4%
- Activity (HSC-2 [5]): 4.4%
- viability at 0.5 µM (HSC-2 [6]): 10.1%
- Activity (Gallus gallus): Active
- Activity (HSC-2 [7]): 44.1%
- Activity (HSC-2 [8]): 3.7%
- IC50 (HSC-2 [9]): > 100 µM
- viability at 0.5 µM (HSC-2 [10]): 97%
- Activity (HSC-2 [11]): 3%
- IC50 [12]: 55.8 µM
- Activity (HSC-2 [13]): 26%
- IC50 (HL-60): > 100 µM
- Activity (HSC-2 [14]): 55.5%
- IC50 (HSC-2 [15]): 0.1 µM
- Activity (HSC-2 [16]): 39.8%
- IC50 [17]: 0.57 µM
- Activity (HSC-2 [18]): 55.2%
- viability at 0.5 µM (HSC-2 [19]): 52.6%
- Activity (HSC-2 [20]): 48.8%
- Activity (HSC-2 [21]): 3.7%
- viability at 0.5 µM (HSC-2 [22]): 91.3%
- Activity [23]: Not Active
- Activity (HSC-2 [24]): 3.8%
